Measured values published in ChEMBL document CHEMBL1799956, “Convergent synthesis and biological evaluation of 2-amino-4-(3',4',5'-trimethoxyphenyl)-5-aryl thiazoles as microtubule targeting agents” (J Med Chem, 2011).

Tests used:
A549 [1] = test: Antiproliferative activity against human A549 cells assessed as growth inhibition after 72 hrs by MTT assay; assay type: functional, cell-based; details: A549, 72 h
HeLa = test: Antiproliferative activity against human HeLa cells assessed as growth inhibition after 72 hrs by MTT assay; assay type: functional, cell-based
Jurkat = test: Antiproliferative activity against human Jurkat cells assessed as growth inhibition after 72 hrs by MTT assay; assay type: functional, cell-based
MCF7 = test: Antiproliferative activity against human MCF7 cells assessed as growth inhibition after 72 hrs by MTT assay; assay type: functional, cell-based; details: MCF7, 72 h
HL-60 = test: Antiproliferative activity against human HL60 cells assessed as growth inhibition after 72 hrs by MTT assay; assay type: functional, cell-based; details: HL-60, 72 h
K562 = test: Antiproliferative activity against human K562 cells assessed as growth inhibition after 72 hrs by MTT assay; assay type: functional, cell-based; details: K562, 72 h
HT-29 = test: Antiproliferative activity against human HT-29 cells assessed as growth inhibition after 72 hrs by MTT assay; assay type: functional, cell-based; details: HT-29, 72 h
[2] = Inhibition of bovine brain tubulin polymerization after 20 mins by turbidimetric analysis; design: species or system Bos taurus
In short: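 Purified tubulin at 10 μM was used for the assembly (polymerization) inhibition assay. IC50 is the concentration inhibiting assembly.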

Bos taurus [3] = organism: Bos taurus; test: Displacement of [3H]colchicine from bovine brain tubulin at 5 uM
In short: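 [3H]colchicine binding inhibition with tubulin at 1 μM, [3H]colchicine at 5 μM and test compound at 5 μM.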

[4] = Antiproliferative activity against human taxol-resistant A549-T12 cells assessed as growth inhibition after 72 hrs by MTT assay; assay type: functional, cell-based; details: A549, 72 h
A549 [5] = test: Fold resistance, ratio of IC50 for human taxol-resistant A549-T12 cells to IC50 for human A549 cells; assay type: functional
LoVo [6] = test: Antiproliferative activity against human LoVo cells assessed as growth inhibition after 72 hrs by MTT assay; assay type: functional, cell-based
LoVo [7] = test: Fold resistance, ratio of IC50 for human doxorubicin-resistant LoVo cells overexpressing P-gp to IC50 for human LoVo cells; assay type: functional
In short: (§1)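 Fold resistance taken as the ratio of IC50 in the resistant line to IC50 in the parental line, each IC50 from dose-response curves of at least three independent experiments.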

LoVo [8] = test: Antiproliferative activity against human doxorubicin-resistant LoVo cells overexpressing P-gp assessed as growth inhibition after 72 hrs by MTT assay; assay type: functional, cell-based
CCRF-CEM [9] = test: Fold resistance, ratio of IC50 for human vinblastine-resistant CEM/VBL100 cells overexpressing P-gp to IC50 for human CEM cells; assay type: functional; in short: as §1
CCRF-CEM [10] = test: Antiproliferative activity against human CEM cells assessed as growth inhibition after 72 hrs by MTT assay; assay type: functional, cell-based
[11] = Antiproliferative activity against human vinblastine-resistant CEM/VBL100 cells overexpressing P-gp assessed as growth inhibition after 72 hrs by MTT assay; assay type: functional, cell-based; details: CEM/VBL100, 72 h
Bos taurus [12] = organism: Bos taurus; test: Ratio of combretastatin A-4 IC50 to compound IC50 for bovine brain tubulin

| IC50 (A549 [1]) [nM] | IC50 (HeLa) [nM] | IC50 (Jurkat) [nM] | IC50 (MCF7) [nM] | IC50 (HL-60) [nM] | IC50 (K562) [nM] | IC50 (HT-29) [nM] | IC50 [2] [nM] | inhibition (Bos taurus [3]) [%] | IC50 (LoVo [6]) [nM] | IC50 (CCRF-CEM [10]) [nM] | Ratio IC50 (Bos taurus [12]) | Compound | IC50 [4] [nM] | Ratio IC50 (A549 [5]) | Ratio IC50 (LoVo [7]) | IC50 (LoVo [8]) [nM] | Ratio IC50 (CCRF-CEM [9]) | IC50 [11] [nM] |
| --- | --- | --- | --- | --- | --- | --- | --- | --- | --- | --- | --- | --- | --- | --- | --- | --- | --- | --- |
| 305 | 2.6 | 21.5 | 58.7 | 4 | 67.6 | 24 | 1100 | 72 | – | – | – | COc1ccc(-c2sc(N)nc2-c2cc(OC)c(OC)c(OC)c2)cc1C | – | – | – | – | – | – |
| 11.2 | 0.91 | 0.06 | 14.1 | 0.27 | 8.8 | 15.6 | 890 | 87 | 2 | 1.4 | – | CCOc1ccc(-c2sc(N)nc2-c2cc(OC)c(OC)c(OC)c2)cc1Cl | 8.5 | 0.8 | 0.9 | 1.7 | 0.5 | 0.7 |
| 2370 | 209 | 48.4 | 476 | 118 | 728 | 239 | – | – | – | – | – | COc1cccc(-c2sc(N)nc2-c2cc(OC)c(OC)c(OC)c2)c1 | – | – | – | – | – | – |
| 3.1 | 2 | 7.3 | 18.6 | 6.1 | 6 | 5.7 | 1200 | 81 | – | – | – | COc1ccc(-c2sc(N)nc2-c2cc(OC)c(OC)c(OC)c2)cc1F | – | – | – | – | – | – |
| 1800 | 249 | 319 | 1170 | 301 | 829 | 432 | – | – | – | – | – | COc1ccc(-c2sc(N)nc2-c2cc(OC)c(OC)c(OC)c2)cc1OC | – | – | – | – | – | – |
| 42.8 | 0.73 | 3.9 | 280 | 3.9 | 58.7 | 12.4 | 440 | 88 | – | – | 3 | COc1cc(-c2nc(N)sc2-c2ccc(C)cc2)cc(OC)c1OC | – | – | – | – | – | – |

The next lines start with the compound.

| Compound | IC50 (A549 [1]) [nM] | IC50 (HeLa) [nM] | IC50 (Jurkat) [nM] | IC50 (MCF7) [nM] | IC50 (HL-60) [nM] | IC50 (K562) [nM] | IC50 (HT-29) [nM] | IC50 [2] [nM] | inhibition (Bos taurus [3]) [%] | IC50 (LoVo [6]) [nM] | IC50 (CCRF-CEM [10]) [nM] | Ratio IC50 (Bos taurus [12]) | IC50 [4] [nM] | Ratio IC50 (A549 [5]) | Ratio IC50 (LoVo [7]) | IC50 (LoVo [8]) [nM] | Ratio IC50 (CCRF-CEM [9]) | IC50 [11] [nM] |
| --- | --- | --- | --- | --- | --- | --- | --- | --- | --- | --- | --- | --- | --- | --- | --- | --- | --- | --- |
| COc1cc(-c2nc(N)sc2-c2ccccc2)cc(OC)c1OC | 9600 | 3090 | 3830 | > 10000 | 3640 | 8500 | 7920 | – | – | – | – | – | – | – | – | – | – | – |
| COc1cc(-c2nc(N)sc2-c2cccc3ccccc23)cc(OC)c1OC | 6320 | 3860 | 4690 | > 10000 | 8660 | 9030 | > 10000 | – | – | – | – | – | – | – | – | – | – | – |
| CC(=O)O[C@H]1C(=O)[C@@]2(C)[C@H]([C@H](OC(=O)c3ccccc3)[C@]3(O)C[C@H](OC(=O)[C@H](O)[C@@H](NC(=O)c4ccccc4)c4ccccc4)C(C)=C1C3(C)C)[C@]1(OC(C)=O)CO[C@@H]1C[C@@H]2O [PACLITAXEL] | 7.2 | – | – | – | – | – | – | – | – | – | – | – | 75.2 | 10.4 | – | – | – | – |
| CCc1ccc(-c2sc(N)nc2-c2cc(OC)c(OC)c(OC)c2)cc1 | 238 | 1 | 4.1 | 117 | 1.1 | 49.7 | 54.1 | 1100 | 73 | – | – | – | – | – | – | – | – | – |
| COc1ccc(-c2sc(N)nc2-c2cc(OC)c(OC)c(OC)c2)cc1 | 20.2 | 2.3 | 2.1 | 60.9 | 3.2 | 5.1 | 11.7 | 1100 | 79 | 3.1 | 7.7 | – | 11.4 | 0.6 | 0.25 | 0.8 | 0.1 | 1.2 |
| COc1cc(-c2nc(N)sc2-c2cc3ccccc3s2)cc(OC)c1OC | 16 | 2.8 | 0.6 | 47 | 0.9 | 19.6 | 19.1 | 2000 | 86 | – | – | – | – | – | – | – | – | – |
| COc1cccc2c1C(=O)c1c(O)c3c(c(O)c1C2=O)C[C@@](O)(C(=O)CO)C[C@@H]3O[C@H]1C[C@H](N)[C@H](O)[C@H](C)O1 [DOXORUBICIN] | – | – | – | – | – | – | – | – | – | 120 | – | – | – | – | 109.6 | – | – | – |
| COc1cc(-c2nc(N)sc2-c2ccc(C(F)(F)F)cc2)cc(OC)c1OC | 357 | 3.2 | 8.5 | 0.4 | 5.1 | 7.6 | 221 | 4000 | 25 | – | – | – | – | – | – | – | – | – |
| COc1ccc(-c2sc(N)nc2-c2cc(OC)c(OC)c(OC)c2)cc1Cl | 37.7 | 1.6 | 2.9 | 27.3 | 2.8 | 36.1 | 12.8 | 880 | 77 | – | – | – | – | – | – | – | – | – |
| COc1cc(-c2nc(N)sc2-c2ccc3ccccc3c2)cc(OC)c1OC | 3.8 | 1.6 | 3.3 | 51.2 | 2.7 | 22.1 | 23.9 | 740 | 94 | – | – | – | – | – | – | – | – | – |
| CC[C@]1(O)C[C@@H]2CN(CCc3c([nH]c4ccccc34)[C@@](C(=O)OC)(c3cc4c(cc3OC)N(C)[C@H]3[C@@](O)(C(=O)OC)[C@H](OC(C)=O)[C@]5(CC)C=CCN6CC[C@]43[C@@H]65)C2)C1 [VINBLASTINE] | – | – | – | – | – | – | – | – | – | – | 4.1 | – | – | – | – | – | 56.1 | 230 |
